Assay results: ChEMBL document CHEMBL1125277, “Novel cerebroprotective agents with central nervous system stimulating activity. 1. Synthesis and pharmacology of 1-amino-7-hydroxyindan derivatives” (1991)

What was measured:
Format in all cases: functional
Mus musculus [1] = test: Antihypoxic effect by the survival time (SVT) in mice at a dose of 30 mg/kg administered subcutaneously in mice; design: unit: % of control; settings: route subcutaneous
Summary of the method: (§1)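 Male ICR mice (20–30 g), groups of 10, dosed 0.25 h (iv, sc or ip) or 1 h (oral) before test. Mice placed in desiccator evacuated to 210 mmHg. Survival time measured from pump start to cessation of respiration, capped at 900 s. Activity expressed as % of control survival time; Wilcoxon sum test.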

Mus musculus [2] = test: Antihypoxic effect tested by the survival time (SVT) in mice at a dose of 100 mg/kg; design: unit: % of control; summary of the method: as §1
Mus musculus [3] = test: Time of recovery of spontaneous movement (SMT) in seconds was measured after administration of 100 mg/kg orally in mice for the promotional effect on recovery from coma
Summary of the method: (§2)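 Male ICR mice (20–30 g) were dosed orally 1 h before concussion was induced, and saline-dosed mice served as controls. Times to recovery of righting reflex and of spontaneous movement were recorded in seconds. Brains were examined post mortem, and mice with contused brain wounds were excluded. Statistics used the Wilcoxon sum test.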

Mus musculus [4] = test: Time of recovery of righting reflux (RRT) in seconds was measured after administration of 100 mg/kg orally in mice for the promotional effect on recovery from coma; summary of the method: as §2
Mus musculus [5] = test: Time of recovery of righting reflux (RRT) in seconds was measured after administration of 40 mg/kg intraperitoneally in mice for the promotional effect on recovery from coma; settings: route intraperitoneal
Summary of the method: (§3)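 Male ICR mice (20–30 g); concussion-induced coma model of head injury. Control mice received the same amount of physiological saline. Brains examined post mortem and mice with contused wounds excluded. Recovery times in seconds (righting reflex or spontaneous movement) expressed as % of control; Wilcoxon sum test.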

Mus musculus [6] = test: Time of recovery of spontaneous movement (SMT) in seconds was measured after administration of 40 mg/kg intraperitoneally in mice for the promotional effect on recovery from coma; settings: route intraperitoneal; summary of the method: as §3
Mus musculus [7] = test: Antihypoxic effect by the survival time (SVT) in mice at a dose of 40 mg/kg administered intraperitoneally in mice; settings: route intraperitoneal; summary of the method: as §1
Mus musculus [8] = test: Antihypoxic effect by the survival time (SVT) in mice at a dose of 30 mg/kg administered intraperitoneally in mice; settings: route intraperitoneal; summary of the method: as §1
Mus musculus [9] = test: Antihypoxic effect by the survival time (SVT) in mice at a dose of 100 mg/kg administered intraperitoneally in mice; summary of the method: as §1
Mus musculus [10] = test: Time of recovery of spontaneous movement (SMT) in seconds was measured after administration of 200 mg/kg perorally in mice for the promotional effect on recovery from coma; settings: route oral; summary of the method: as §2
Mus musculus [11] = test: Time of recovery of righting reflux (RRT) in seconds was measured after administration of 200 mg/kg perorally in mice for the promotional effect on recovery from coma; settings: route oral; summary of the method: as §2
Mus musculus [12] = test: Antihypoxic effect by the survival time (SVT) in mice at a dose of 3 mg/kg administered intravenously in mice; settings: route intravenous; summary of the method: as §1
Mus musculus [13] = test: Time of recovery of spontaneous movement (SMT) in seconds was measured after administration of 2.5 mg/kg intravenously in mice for the promotional effect on recovery from coma; settings: route intravenous
Summary of the method: (§4)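 This is the concussion-induced coma model in male ICR mice (20–30 g), with saline-treated controls. Righting-reflex and spontaneous-movement recovery times were recorded in seconds. Animals with contused brain wounds at post-mortem were excluded. Groups were compared by Wilcoxon sum test.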

Mus musculus [14] = test: Time of recovery of righting reflux (RRT) in seconds was measured after administration of 2.5 mg/kg intravenously in mice for the promotional effect on recovery from coma; settings: route intravenous; summary of the method: as §4

Compound	SVT (Mus musculus [1])	SVT (Mus musculus [2])	SMT (Mus musculus [3]; route oral) [s]	RRT (Mus musculus [4]; route oral) [s]	further results
Cc1cc(Br)c(O)c2c1CCC2N.Cl (configuration not stated)	308	130.1	83.4	81.5	
Cc1cc([N+](=O)[O-])c(O)c2c1CCC2N.Cl (configuration not stated)	189.7				
Cc1ccc(O)c2c1CCC2N.Cl (configuration not stated)	157.8	98.4	42.6	40.1	
CCCCNC1CCc2c(C)cc(C)c(O)c21.Cl (configuration not stated)		187.3	57.7	55.3	
COc1c(C)cc(C)c2c1C(N)C(C)(C)C2.Cl (configuration not stated)		164.3	39.2	43.6	
CCCC(C)C1(CC)C(=O)N=C([O-])NC1=O.[Na+] (configuration not stated) [PENTOBARBITAL SODIUM]					RRT (Mus musculus [5]): 494 s; SMT (Mus musculus [6]): 283 s; SVT (Mus musculus [7]): 306.7
Cc1cc(C(C)(C)C)c(O)c2c1CCC2N.Cl (configuration not stated)			113.5	90.6	SVT (Mus musculus [8]): 252.8
Cc1cc(C)c2c(c1O)C(N)CC2.Cl (configuration not stated)	303.4	255.7	61.4	51.4	
CCCc1ccc2c(c1O)C(N)CC2.Cl (configuration not stated)	138	158	79.5	70.5	
CCCc1cc(CC)c2c(c1O)C(N)CC2.Cl (configuration not stated)	194.3	206.8	116.3	94.4	
CC(=O)Nc1cc(C)c2c(c1O)C(N)CC2.Cl (configuration not stated)	46.8				
Cc1cc(C)c2c(c1O)C(N)C(c1ccccc1Cl)C2.Cl (configuration not stated)		151	33.8	35.8	
Cc1cc(C(C)(C)C)c(O)c(C(C)(C)C)c1 [BUTYLATED HYDROXYTOLUENE]		87.6	80.9	69.6	SVT (Mus musculus [9]; route intraperitoneal): 358.8
CN(C)CCOC(=O)COc1ccc(Cl)cc1 [MECLOFENOXATE]		106			SMT (Mus musculus [10]): 63.8 s; RRT (Mus musculus [11]): 53.8 s; SVT (Mus musculus [12]): 133
Cc1cc(C)c2c(c1O)C(N)C(C)(C)C2.Cl (configuration not stated)	298.1	288	53.9	37.2	
Cc1cc(C)c2c(c1O)C(N)C(C)(Cc1ccccc1)C2.Cl (configuration not stated)		167.3	32.6	29.9	
COc1c(C)cc(C)c2c1C(N)C(C)(c1ccccc1)C2.Cl (configuration not stated)		117.9	23.9	25	
CC(C)(C)c1cc(C(C)(C)C)c2c(c1O)C(N)CC2.Cl (configuration not stated)		119.2	157.6	160.2	SVT (Mus musculus [8]): 171.3
CN(C)CCCN1c2ccccc2CCc2ccccc21.Cl [IMIPRAMINE HYDROCHLORIDE]		67.9	115.5	113.4	

Compound	SVT (Mus musculus [1])	SVT (Mus musculus [2])	SMT (Mus musculus [3]; route oral) [s]	RRT (Mus musculus [4]; route oral) [s]	further results
Cc1cc(C)c2c(c1O)C(N)C(C)C2.Cl (configuration not stated)		237.7	71	79.1	
Cl.NC1CCc2cccc(O)c21 (stereo in doubt; 11b)					SVT (Mus musculus [2]; 100 mg/kg): 78
Cc1cc(I)c(O)c2c1CCC2N.Cl (configuration not stated)	184.6		92.3	81.1	
CCC(C)c1cc(C)c2c(c1O)C(N)CC2.Cl (configuration not stated)	276.5	234.8	23.3	18.9	
Cc1ccccc1C1Cc2c(C)cc(C)c(O)c2C1N.Cl (configuration not stated)		161.3	45.9	44.4	
Cc1cc(C)c2c(c1O)C(N)C(c1ccccc1)C2.Cl (configuration not stated)		149.1	37.6	31.1	SVT (Mus musculus [8]): 185.7
NC(=O)[C@@H]1CCCN1C(=O)[C@H](Cc1c[nH]cn1)NC(=O)[C@@H]1CCC(=O)N1 [PROTIRELIN]					SMT (Mus musculus [13]): 40.9 s; SVT (Mus musculus [12]): 43.4; RRT (Mus musculus [14]): 40.8 s
Cl.NC1CCc2c(Cl)cc(Cl)c(O)c21 (configuration not stated)	65.8				
VITAMIN E		178			SVT (Mus musculus [9]): 96.7; SMT (Mus musculus [3]): 83.5 s; RRT (Mus musculus [4]): 92.2 s
Cl.NC1CCc2cccc(O)c21 (stereo in doubt; 11a)			99.1	102	SVT (Mus musculus [2]; 100 mg/kg): 204.8
Cc1cc(C)c2c(c1O)C(N)C(C)(c1ccccc1)C2.Cl (configuration not stated)		171.6	34.7	34.1	
Cc1cc(CN)c(O)c2c1CCC2N.Cl (configuration not stated)	74.3	110.2	79.3	69.9	
CNC1CCc2c(C)cc(C)c(O)c21.Cl (configuration not stated)	177.5		55.8	57.9	
CCCc1cc(C)c2c(c1O)C(N)CC2.Cl (configuration not stated)	244.6	205.3			
Cc1cc(C)c2c(c1O)C(N)C(Cc1ccccc1)C2.Cl (configuration not stated)		148	38.6	47	
Cc1cc(C)c2c(c1O)C(N)C(C)(Cc1ccccc1)C2.Cl.O (configuration not stated)		197	28.8	33	
Cl.NC1CCc2c(O)cccc21 (configuration not stated)		103.9			
Cc1cc(CC(C)C)c(O)c2c1CCC2N.Cl (configuration not stated)	281.4	149.9	76.1	59.3	
CCc1cc(C)c2c(c1O)C(N)C(c1ccccc1)C2.Cl (configuration not stated)		97.4	94.4	89.2	
